Measured values from ChEMBL document CHEMBL1131436, “Repaglinide and related hypoglycemic benzoic acid derivatives” (1998).
“And” between values parts separate entries of the source, which are not always exact repeats. Equal entries are not always repeated. The source made the active and inactive calls. The rule behind the calls is not given here.

Assays:
Rattus norvegicus [1] = assay: Maximum % decrease of blood glucose (deltaBG) was observed within 4 hour after administration orally at 1 mg/kg dose to fasted adult female rats versus a control group; NS =' not significant'; type: functional, organism-based; set-up: dose 1 mg/kg
Method in brief: (§1)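 Female Wistar rats (Chbb THOM, SPF, 200-220 g), fasted 24 h, dosed orally by gavage as suspension in 1.5% Tylose methylcellulose (10 mL/kg). Whole blood from retrobulbar plexus under light halothane, deproteinized with 0.33 M HClO4; glucose by hexokinase/G6PDH, hourly up to 4 h. % decrease vs control group (N = 7), Student's t-test, P ≤ 0.05.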

Rattus norvegicus [2] = assay: Maximum % decrease of blood glucose (deltaBG) was observed within 4 hour after administration orally at 5 mg/kg dose to fasted adult female rats versus a control group; type: functional; details: route oral; method in brief: as §1
Rattus norvegicus [3] = assay: Maximum % decrease of blood glucose (deltaBG) was observed within 4 hour after administration orally at 0.5 mg/kg dose to fasted adult female rats versus a control group; type: functional; details: route oral; method in brief: as §1
Rattus norvegicus [4] = assay: Maximum % decrease of blood glucose (deltaBG) was observed within 4 hour after administration orally at 25 mg/kg dose to fasted adult female rats versus a control group; type: functional; details: route oral; method in brief: as §1
Rattus norvegicus [5] = assay: Maximum % decrease of blood glucose (deltaBG) was observed within 4 hour after administration orally at 10 mg/kg dose to fasted adult female rats versus a control group; type: functional; details: route oral; method in brief: as §1
Rattus norvegicus [6] = assay: Maximum % decrease of blood glucose (deltaBG) was observed within 4 hour after administration orally at 0.1 mg/kg dose to fasted adult female rats versus a control group; type: functional; details: route oral; method in brief: as §1
Rattus norvegicus [7] = assay: Half-maximal effective dose was measured on rat blood glucose after administrating at 4 hr; type: functional
Method in brief: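 Adult fasted female Wistar rats (Chbb THOM, SPF, 200-220 g), food withdrawn 24 h; oral gavage of suspension in 1.5% Tylose (methylcellulose), 10 mL/kg. Retrobulbar blood under light halothane; glucose by hexokinase/G6PDH after HClO4 deproteinization, hourly to 4 h. ED50 from fit of glucose vs dose, y = b + [a × k/(k + x^nH)], Hill coefficient nH.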

Rattus norvegicus [8] = assay: Maximum % decrease of blood glucose (deltaBG) was observed within 3 hour after administration orally at 0.1 mg/kg dose to fasted adult female rats versus a control group; NS =' not significant'; type: functional, organism-based; set-up: dose 0.1 mg/kg; method in brief: as §1
Rattus norvegicus [9] = assay: Maximum % decrease of blood glucose (deltaBG) was observed within 4 hour after administration orally at 0.1 mg/kg dose to fasted adult female rats versus a control group; NS =' not significant'; type: functional, organism-based; set-up: dose 0.1 mg/kg; method in brief: as §1
Rattus norvegicus [10] = assay: Maximum % decrease of blood glucose (deltaBG) was observed within 4 hour after administration orally at 0.3 mg/kg dose to fasted adult female rats versus a control group; type: functional; details: route oral; method in brief: as §1
Rattus norvegicus [11] = species on record: Rattus norvegicus; details: Blood, 0.1 mg/kg
Rattus norvegicus [12] = species on record: Rattus norvegicus; details: Blood, 0.1 mg/kg; remark: listed apart in the source
Rattus norvegicus [13] = species on record: Rattus norvegicus; details: Blood, 0.1 mg/kg; remark: listed apart in the source
Rattus norvegicus [14] = assay: Maximum % decrease of blood glucose (deltaBG) was observed within 0.5 hour after administration orally at 0.1 mg/kg dose to fasted adult female rats versus a control group; type: functional; details: route oral
Rattus norvegicus [15] = assay: Maximum % decrease of blood glucose (deltaBG) was observed within 1 hour after administration orally at 0.1 mg/kg dose to fasted adult female rats versus a control group; type: functional; details: route oral; method in brief: as §1
Rattus norvegicus [16] = assay: Maximum % decrease of blood glucose (deltaBG) was observed within 2 hour after administration orally at 0.1 mg/kg dose to fasted adult female rats versus a control group; type: functional; details: route oral; method in brief: as §1
Rattus norvegicus [17] = assay: Maximum % decrease of blood glucose (deltaBG) was observed within 3 hour after administration orally at 0.1 mg/kg dose to fasted adult female rats versus a control group; type: functional; details: route oral; method in brief: as §1
Rattus norvegicus [18] = assay: Maximum % decrease of blood glucose (deltaBG) was observed within 4 hour after administration orally at 0.01 mg/kg dose to fasted adult female rats versus a control group; type: functional; details: route oral; method in brief: as §1
Rattus norvegicus [19] = assay: Maximum % decrease of blood glucose (deltaBG) was observed within 4 hour after administration orally at 10 mg/kg dose to fasted adult female rats versus a control group; NS =' not significant'; type: functional, organism-based; set-up: dose 10 mg/kg; method in brief: as §1
Rattus norvegicus [20] = assay: Maximum % decrease of blood glucose (deltaBG) was observed within 4 hour after administration orally at 1 mg/kg dose to fasted adult female rats versus a control group; type: functional; details: route oral; method in brief: as §1
Rattus norvegicus [21] = assay: Maximum % decrease of blood glucose (deltaBG) was observed within 4 hour after administration orally at 25 mg/kg dose to fasted adult female rats versus a control group; NS =' not significant'; type: functional, organism-based; set-up: dose 25 mg/kg; method in brief: as §1
Rattus norvegicus [22] = assay: Maximum % decrease of blood glucose (deltaBG) was observed within 3 hour after administration orally at 0.5 mg/kg dose to fasted adult female rats versus a control group; type: functional; details: route oral; method in brief: as §1
Rattus norvegicus [23] = assay: Maximum % decrease of blood glucose (deltaBG) was observed within 1 hour after administration orally at 0.5 mg/kg dose to fasted adult female rats versus a control group; type: functional; details: route oral; method in brief: as §1
Rattus norvegicus [24] = assay: Maximum % decrease of blood glucose (deltaBG) was observed within 2 hour after administration orally at 0.5 mg/kg dose to fasted adult female rats versus a control group; type: functional; details: route oral; method in brief: as §1
[25] = Rattus norvegicus, Blood, 4 h, read-out: ED50

O=C(O)c1ccc(CCNC(=O)c2cc(Cl)ccc2N2CCCCC2)cc1
Delta BG (Rattus norvegicus [1]): Not significant
Delta BG (Rattus norvegicus [2]): -37%

CCCCC(NC(=O)Cc1ccc(C(=O)O)cc1)c1ccccc1N1CCCCC1 (stereo not drawn)
Delta BG (Rattus norvegicus [3]): -32%

CCOc1cc(CC(=O)NC(CC2CCCCCC2)c2ccccc2N2CCCCC2)ccc1C(=O)O (stereo not drawn)
Delta BG (Rattus norvegicus [3]): -19%

CN(C)c1ccc(Cl)cc1C(=O)NCCc1ccc(C(=O)O)cc1
Delta BG (Rattus norvegicus [4]): -28%

CCCC(NC(=O)Cc1ccc(C(=O)O)cc1)c1ccccc1C1=CCCCC1 (stereo not drawn)
Delta BG (Rattus norvegicus [1]): Not significant
Delta BG (Rattus norvegicus [5]): -48%

CCC(NC(=O)Cc1ccc(C(=O)O)cc1)c1ccccc1N1CCCCC1 (stereo not drawn)
Delta BG (Rattus norvegicus [3]): -28%

CCOc1cc(CC(=O)NC(CC2CCC2)c2ccccc2N2CCCCC2)ccc1C(=O)O (stereo not drawn)
Delta BG (Rattus norvegicus [6]): -27%

COc1ccc(Cl)cc1C(=O)NCCc1ccc(S(=O)(=O)NC(=O)NC2CCCCC2)cc1 [GLYBURIDE]
ED50 (Rattus norvegicus [7]; [25]): 0.255 mg/kg
Delta BG (Rattus norvegicus [8]): inactive
Delta BG (Rattus norvegicus [9]): inactive
Delta BG (Rattus norvegicus [10]): -25%
Delta BG (Rattus norvegicus [11]): inactive
Delta BG (Rattus norvegicus [12]): inactive
Delta BG (Rattus norvegicus [13]): inactive

CC(NC(=O)Cc1cccc(C(=O)O)c1)c1ccccc1N1CCCCC1 (stereo not drawn)
Delta BG (Rattus norvegicus [4]): -12%

CCOc1cc(CC(=O)N[C@@H](CC(C)C)c2ccccc2N2CCCCC2)ccc1C(=O)O (stereo in doubt; (S)-6al) [REPAGLINIDE]
ED50 (Rattus norvegicus [7]): 0.01 mg/kg
Delta BG (Rattus norvegicus [14]): -42%
Delta BG (Rattus norvegicus [15]): -47%
Delta BG (Rattus norvegicus [16]): -40%
Delta BG (Rattus norvegicus [17]): -34%
Delta BG (Rattus norvegicus [18]): -21%
Delta BG (Rattus norvegicus [6]; 0.1 mg/kg): -47%

CCCC(NCCc1ccc(C(=O)O)cc1)c1ccccc1N1CCCCC1 (stereo not drawn)
Delta BG (Rattus norvegicus [19]): Not significant

O=C(Cc1ccc(C(=O)O)cc1)N[C@H](c1ccccc1)c1ccccc1N1CCCCC1
Delta BG (Rattus norvegicus [1]): Not significant

C=C(C)CC(NC(=O)Cc1ccc(C(=O)O)c(OCC)c1)c1ccccc1N1CCCCC1 (stereo not drawn)
Delta BG (Rattus norvegicus [6]): -31%

CC1CC(C)CN(c2ccc(Cl)cc2C(=O)NCCc2ccc(C(=O)O)cc2)C1 (stereo in doubt; 5h)
ED50 (Rattus norvegicus [7]; [25]): 0.33 mg/kg
Delta BG (Rattus norvegicus [3]): -29%
Delta BG (Rattus norvegicus [20]; 1 mg/kg): -44%

CCCCCC(NC(=O)Cc1ccc(C(=O)O)c(OCC)c1)c1ccccc1N1CCCCC1 (stereo not drawn)
Delta BG (Rattus norvegicus [6]): -13%
Delta BG (Rattus norvegicus [3]): -42%

CCCC(NC(=O)Cc1ccc(C(=O)O)c(O)c1)c1ccccc1N1CCCCC1 (stereo not drawn)
Delta BG (Rattus norvegicus [1]): Not significant
Delta BG (Rattus norvegicus [5]): -47%

CCOc1cc(CC(=O)NC(C)c2ccccc2N2CCCCC2)ccc1C(=O)O (stereo not drawn)
Delta BG (Rattus norvegicus [6]): -27%

CC(NC(=O)Cc1ccc(C(=O)O)cc1)c1ccccc1N1CCCCCC1 (stereo not drawn)
Delta BG (Rattus norvegicus [2]): -29%

CC(NC(=O)Cc1ccc(C(=O)O)cc1)c1ccccc1N1CCCCCCCC1 (stereo not drawn)
Delta BG (Rattus norvegicus [21]): Not significant

CC(C)(NC(=O)Cc1ccc(C(=O)O)cc1)c1cc(Cl)ccc1N1CCCCC1
Delta BG (Rattus norvegicus [19]): Not significant

CC(NS(=O)(=O)Cc1ccc(C(=O)O)cc1)c1ccccc1N1CCCCC1 (stereo not drawn)
Delta BG (Rattus norvegicus [21]): Not significant

CCC[C@H](NC(=O)Cc1ccc(C(=O)O)cc1)c1ccccc1N1CCCCC1
Delta BG (Rattus norvegicus [6]): -29%

CC(C(=O)NCc1ccc(C(=O)O)cc1)c1ccccc1N1CCCCC1 (stereo not drawn)
Delta BG (Rattus norvegicus [2]): -32%

CCOc1cc(CC(=O)NC(CC2CCCC2)c2ccccc2N2CCCCC2)ccc1C(=O)O (stereo not drawn)
Delta BG (Rattus norvegicus [6]): -17%

COc1ccc(Cl)cc1C(=O)NCCc1ccc(C(=O)O)cc1 [MEGLITINIDE]
ED50 (Rattus norvegicus [7]; [25]): 9.4 mg/kg
Delta BG (Rattus norvegicus [20]): -9%
Delta BG (Rattus norvegicus [5]): -22%

CCCC(NC(=O)Cc1ccc(C(=O)O)c(OCC)c1)c1ccccc1N1CCCCC1 (stereo not drawn)
Delta BG (Rattus norvegicus [22]): -34%
Delta BG (Rattus norvegicus [15]): -32%
Delta BG (Rattus norvegicus [23]): -43%
Delta BG (Rattus norvegicus [16]): -30%
Delta BG (Rattus norvegicus [24]): -36%
Delta BG (Rattus norvegicus [17]): -25%
Delta BG (Rattus norvegicus [6]; 0.1 mg/kg): -32% and -18%
Delta BG (Rattus norvegicus [3]): -35%
